The target of one assay is Neuromedin-U receptor 2 (Homo sapiens, UniProt Q9GZQ4). Nature of the assay: Agonist activity at human NMU2R transfected in HEK293 cells after 7 hrs by luciferase reporter gene assay. Format: cell-based. The gist of the method:
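HEK-293 cells were stably co-transfected with a reporter gene construct and human NMU2R cDNA in pcDNA3.1(+), maintained under G418 selection at 37 °C in 5% CO2, then seeded and incubated overnight. Compounds were added at various concentrations for 7 h at 37 °C, followed by Bright-Glo luciferase read-out. Forskolin and NMU served as positive controls. EC50 was fitted by four-parameter logistic regression; means ± SEM of three independent experiments.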

Assay [1] deals with Adrenocorticotropic hormone receptor (Homo sapiens) (UniProt Q01718). Nature of the assay: Agonist activity at human MC2 receptor at 100 uM to 5 mM.
The target in assay [2] is Melanocortin receptor 3 (Homo sapiens) (UniProt P41968). Nature of the assay: Agonist activity at human MC3 receptor at 100 uM to 5 mM.
For assay [3], the target named is Melanocyte-stimulating hormone receptor (Mus musculus) (UniProt Q01727). Nature of the assay: Agonist activity at mouse MC1 receptor at 100 uM to 5 mM.
In assay [4] the target is Adrenocorticotropic hormone receptor (Mus musculus) (UniProt Q64326). Nature of the assay: Agonist activity at mouse MC2 receptor at 100 uM to 5 mM.
The target in assay [5] is Melanocortin receptor 3 (Mus musculus) (UniProt P33033). Nature of the assay: Agonist activity at mouse MC3 receptor at 100 uM to 5 mM.
Assay [6] deals with Melanocortin receptor 5 (Mus musculus) (UniProt P41149). Nature of the assay: Agonist activity at mouse MC5 receptor at 100 uM to 5 mM.
Assay [7] has as its target Melanin-concentrating hormone receptor 1 (Homo sapiens) (UniProt Q99705). Nature of the assay: Agonist activity at human MCH1 receptor at 100 uM to 5 mM.
The target in assay [8] is D(1A) dopamine receptor (Homo sapiens) (UniProt P21728). Nature of the assay: Agonist activity at human D1 receptor at 100 uM to 5 mM.
For assay [9], the target named is T1, Adenosine receptor A1 (Homo sapiens) (UniProt P30542).
T1 sequence (whole entry): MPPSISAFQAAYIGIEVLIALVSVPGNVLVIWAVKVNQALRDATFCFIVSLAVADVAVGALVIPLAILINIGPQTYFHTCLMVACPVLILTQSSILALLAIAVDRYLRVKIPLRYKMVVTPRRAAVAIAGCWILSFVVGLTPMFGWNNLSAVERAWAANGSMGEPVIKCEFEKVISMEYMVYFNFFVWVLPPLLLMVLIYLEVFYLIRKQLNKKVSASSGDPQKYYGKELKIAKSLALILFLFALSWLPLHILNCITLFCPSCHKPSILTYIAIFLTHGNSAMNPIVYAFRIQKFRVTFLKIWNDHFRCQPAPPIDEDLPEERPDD
Nature of the assay: Agonist activity at human A1 receptor at 100 uM to 5 mM.

For assay [10], the target named is T2, Parathyroid hormone/parathyroid hormone-related peptide receptor (Homo sapiens) (UniProt Q03431).
T2 sequence (whole entry): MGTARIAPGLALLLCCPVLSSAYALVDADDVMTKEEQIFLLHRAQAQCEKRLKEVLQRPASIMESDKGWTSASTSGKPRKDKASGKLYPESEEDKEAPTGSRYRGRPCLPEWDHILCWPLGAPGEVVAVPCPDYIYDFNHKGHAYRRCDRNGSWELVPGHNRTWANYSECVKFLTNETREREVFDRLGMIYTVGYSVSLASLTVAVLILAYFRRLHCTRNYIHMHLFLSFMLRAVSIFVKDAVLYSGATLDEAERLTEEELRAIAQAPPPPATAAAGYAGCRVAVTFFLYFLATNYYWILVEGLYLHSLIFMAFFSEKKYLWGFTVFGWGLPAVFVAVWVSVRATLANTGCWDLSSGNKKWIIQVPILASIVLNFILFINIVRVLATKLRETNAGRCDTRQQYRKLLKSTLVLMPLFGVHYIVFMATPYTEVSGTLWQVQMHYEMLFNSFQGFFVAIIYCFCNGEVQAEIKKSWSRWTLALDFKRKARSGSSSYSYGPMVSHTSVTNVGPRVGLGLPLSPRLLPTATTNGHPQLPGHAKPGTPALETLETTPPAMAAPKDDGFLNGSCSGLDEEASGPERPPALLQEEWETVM
Nature of the assay: Agonist activity at human PTH receptor at 100 uM to 5 mM.

The target in assay [11] is T3, C5a anaphylatoxin chemotactic receptor 1 (Homo sapiens) (UniProt P21730).
T3 sequence (whole entry): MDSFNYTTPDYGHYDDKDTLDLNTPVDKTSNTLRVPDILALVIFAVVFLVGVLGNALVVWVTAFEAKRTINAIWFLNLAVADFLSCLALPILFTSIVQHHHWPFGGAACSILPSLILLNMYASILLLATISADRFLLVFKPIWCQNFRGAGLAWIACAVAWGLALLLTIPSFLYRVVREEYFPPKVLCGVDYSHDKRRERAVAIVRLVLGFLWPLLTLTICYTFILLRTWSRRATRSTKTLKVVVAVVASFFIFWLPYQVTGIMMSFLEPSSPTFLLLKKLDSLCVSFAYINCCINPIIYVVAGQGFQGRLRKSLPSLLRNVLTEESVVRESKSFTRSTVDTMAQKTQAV
Nature of the assay: Agonist activity at human C5a receptor at 100 uM to 5 mM.

Assay [12] deals with T4, Neuropeptide Y receptor type 5 (Homo sapiens) (UniProt Q15761).
T4 sequence (whole entry): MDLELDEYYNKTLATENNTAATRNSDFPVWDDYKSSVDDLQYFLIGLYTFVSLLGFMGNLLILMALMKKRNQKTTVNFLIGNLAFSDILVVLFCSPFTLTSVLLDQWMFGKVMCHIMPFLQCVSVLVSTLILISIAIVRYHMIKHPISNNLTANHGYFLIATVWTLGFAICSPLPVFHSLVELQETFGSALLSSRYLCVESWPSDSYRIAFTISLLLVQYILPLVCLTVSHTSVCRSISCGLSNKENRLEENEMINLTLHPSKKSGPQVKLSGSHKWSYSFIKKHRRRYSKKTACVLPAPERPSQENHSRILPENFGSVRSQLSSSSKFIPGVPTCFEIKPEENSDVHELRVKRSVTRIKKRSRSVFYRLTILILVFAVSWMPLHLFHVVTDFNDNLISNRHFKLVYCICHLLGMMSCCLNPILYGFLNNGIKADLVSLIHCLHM
Nature of the assay: Agonist activity at human NPY5 receptor at 100 uM to 5 mM.

Calls of active or inactive are those of the source. No cut-off for these calls is given here.

Neuromedin-U receptor 2, sequence (Q9GZQ4 whole entry): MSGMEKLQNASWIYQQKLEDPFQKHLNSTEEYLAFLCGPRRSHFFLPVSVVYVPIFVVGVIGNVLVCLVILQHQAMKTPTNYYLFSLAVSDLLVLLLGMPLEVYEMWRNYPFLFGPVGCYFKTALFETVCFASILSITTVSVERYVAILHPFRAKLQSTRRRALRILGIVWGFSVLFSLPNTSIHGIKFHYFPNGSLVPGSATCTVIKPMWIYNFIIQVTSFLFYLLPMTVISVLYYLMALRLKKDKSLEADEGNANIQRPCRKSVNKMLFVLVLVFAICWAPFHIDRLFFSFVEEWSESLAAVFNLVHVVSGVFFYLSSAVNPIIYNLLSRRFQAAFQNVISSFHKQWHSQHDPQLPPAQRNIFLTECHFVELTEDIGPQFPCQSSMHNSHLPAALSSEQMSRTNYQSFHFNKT
Adrenocorticotropic hormone receptor (Mus musculus), sequence (Q64326 whole entry): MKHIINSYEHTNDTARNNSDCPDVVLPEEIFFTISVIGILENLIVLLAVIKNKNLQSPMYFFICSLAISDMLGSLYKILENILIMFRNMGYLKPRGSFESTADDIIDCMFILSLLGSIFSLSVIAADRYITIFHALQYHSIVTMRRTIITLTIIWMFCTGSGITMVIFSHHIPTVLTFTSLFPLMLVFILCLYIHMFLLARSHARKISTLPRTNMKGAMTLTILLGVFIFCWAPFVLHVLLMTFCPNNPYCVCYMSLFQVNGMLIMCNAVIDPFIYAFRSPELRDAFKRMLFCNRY
Melanocortin receptor 3 (Mus musculus), sequence (P33033 whole entry): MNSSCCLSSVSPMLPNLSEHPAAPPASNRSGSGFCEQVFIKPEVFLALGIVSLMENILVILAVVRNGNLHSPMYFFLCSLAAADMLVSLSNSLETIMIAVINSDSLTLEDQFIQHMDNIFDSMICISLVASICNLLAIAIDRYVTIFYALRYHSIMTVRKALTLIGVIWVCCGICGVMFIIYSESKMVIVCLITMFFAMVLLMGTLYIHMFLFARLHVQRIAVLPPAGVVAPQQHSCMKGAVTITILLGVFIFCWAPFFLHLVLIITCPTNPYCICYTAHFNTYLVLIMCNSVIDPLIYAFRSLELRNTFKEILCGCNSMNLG
D(1A) dopamine receptor (Homo sapiens), sequence (P21728 whole entry): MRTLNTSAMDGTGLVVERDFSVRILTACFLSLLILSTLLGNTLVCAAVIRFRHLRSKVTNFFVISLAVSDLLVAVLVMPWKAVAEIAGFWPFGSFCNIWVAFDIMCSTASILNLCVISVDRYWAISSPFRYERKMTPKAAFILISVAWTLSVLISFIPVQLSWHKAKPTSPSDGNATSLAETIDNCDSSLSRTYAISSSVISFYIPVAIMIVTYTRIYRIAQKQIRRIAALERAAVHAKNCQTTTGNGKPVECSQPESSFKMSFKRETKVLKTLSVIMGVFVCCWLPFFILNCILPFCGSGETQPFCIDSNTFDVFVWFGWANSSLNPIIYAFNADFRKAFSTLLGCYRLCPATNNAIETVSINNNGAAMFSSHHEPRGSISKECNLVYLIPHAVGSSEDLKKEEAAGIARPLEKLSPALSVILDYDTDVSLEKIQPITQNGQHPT
Melanocortin receptor 3 (Homo sapiens), sequence (P41968 whole entry): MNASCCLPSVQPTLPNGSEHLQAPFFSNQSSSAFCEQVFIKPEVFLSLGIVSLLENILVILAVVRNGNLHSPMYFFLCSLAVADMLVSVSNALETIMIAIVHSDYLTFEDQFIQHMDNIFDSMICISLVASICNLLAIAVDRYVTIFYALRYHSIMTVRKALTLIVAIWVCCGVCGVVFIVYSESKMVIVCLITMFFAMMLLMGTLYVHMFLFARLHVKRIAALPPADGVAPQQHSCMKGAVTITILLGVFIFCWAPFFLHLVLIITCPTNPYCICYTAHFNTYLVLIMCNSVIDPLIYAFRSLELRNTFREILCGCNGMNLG
Melanocortin receptor 5 (Mus musculus), sequence (P41149 whole entry): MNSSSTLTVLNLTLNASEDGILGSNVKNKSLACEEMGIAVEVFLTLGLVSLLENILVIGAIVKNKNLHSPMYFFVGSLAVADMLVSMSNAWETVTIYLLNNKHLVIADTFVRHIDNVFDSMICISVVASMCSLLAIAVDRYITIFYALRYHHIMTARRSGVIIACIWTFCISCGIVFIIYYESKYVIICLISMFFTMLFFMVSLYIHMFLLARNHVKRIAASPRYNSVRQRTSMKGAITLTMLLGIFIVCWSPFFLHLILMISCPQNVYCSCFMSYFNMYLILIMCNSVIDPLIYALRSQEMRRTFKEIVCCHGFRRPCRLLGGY
Adrenocorticotropic hormone receptor (Homo sapiens), sequence (Q01718 whole entry): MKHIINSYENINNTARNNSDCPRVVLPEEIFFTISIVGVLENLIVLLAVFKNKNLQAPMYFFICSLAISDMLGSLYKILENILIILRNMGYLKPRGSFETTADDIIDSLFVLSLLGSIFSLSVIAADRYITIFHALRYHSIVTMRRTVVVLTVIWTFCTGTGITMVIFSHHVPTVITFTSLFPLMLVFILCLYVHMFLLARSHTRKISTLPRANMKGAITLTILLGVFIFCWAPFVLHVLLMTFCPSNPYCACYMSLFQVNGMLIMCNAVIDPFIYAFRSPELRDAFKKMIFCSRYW
Melanin-concentrating hormone receptor 1 (Homo sapiens), sequence (Q99705 whole entry): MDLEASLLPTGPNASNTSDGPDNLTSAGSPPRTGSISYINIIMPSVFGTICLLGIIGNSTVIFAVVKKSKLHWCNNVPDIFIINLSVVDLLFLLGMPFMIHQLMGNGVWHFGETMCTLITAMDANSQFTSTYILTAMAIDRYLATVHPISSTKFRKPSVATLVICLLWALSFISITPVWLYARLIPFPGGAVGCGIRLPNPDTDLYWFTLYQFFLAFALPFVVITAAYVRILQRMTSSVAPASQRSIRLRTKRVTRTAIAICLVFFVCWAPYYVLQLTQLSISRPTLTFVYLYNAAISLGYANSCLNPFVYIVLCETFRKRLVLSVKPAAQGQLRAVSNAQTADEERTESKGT
Melanocyte-stimulating hormone receptor (Mus musculus), sequence (Q01727 whole entry, looked up): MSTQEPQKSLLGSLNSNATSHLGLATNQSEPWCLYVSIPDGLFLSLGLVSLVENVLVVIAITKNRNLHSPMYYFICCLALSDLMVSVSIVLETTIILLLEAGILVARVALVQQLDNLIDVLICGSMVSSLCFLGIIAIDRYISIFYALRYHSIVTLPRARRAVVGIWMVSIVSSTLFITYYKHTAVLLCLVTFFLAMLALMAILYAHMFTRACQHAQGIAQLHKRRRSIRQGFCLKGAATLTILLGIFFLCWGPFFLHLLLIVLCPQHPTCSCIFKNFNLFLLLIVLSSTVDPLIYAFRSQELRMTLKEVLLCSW

Regarding `Clc1ccc(C2C=Cc3ccccc3O2)c(Cl)c1` (racemic), at Neuromedin-U receptor 2 (hek293), the EC50 (usually the concentration that produces a half-maximal response) is “Not Active”. Further, the outcome in assay [1], in assay [2], in assay [3], in assay [4], in assay [5] and in assay [6] was inactive. Also, the outcome in assay [7], in [8], in [9], in [10], in [11] and in assay [12] was inactive.

In the case of `O=c1c(O)c(-c2ccccc2F)oc2ccccc12`, the EC50 at Neuromedin-U receptor 2 (read-out: EC50) worked out at 37.3 µM. Further, the result in assay [1], in [2], in assay [3], in assay [4], in assay [5] and in assay [6] was inactive. In addition, the outcome in [7], in assay [8], in [9], in assay [10], in assay [11] and in [12] was inactive.

Regarding `O=c1c(O)c(-c2cccc(Cl)c2)oc2ccccc12`, on Neuromedin-U receptor 2 (hek293), the EC50 result is on record as “Not Active”. Also, the result in assay [1], in [2], in assay [3], in assay [4], in assay [5] and in assay [6] was inactive. Also, the outcome in assay [7], in assay [8], in [9], in assay [10], in [11] and in [12] was inactive.

Consider `COc1ccc(-c2cc(=O)c3ccccc3o2)cc1O`, for which the EC50 entry on Neuromedin-U receptor 2 (hek293) was “Not Active”. Moreover, the outcome in assay [1], in assay [2], in assay [3], in assay [4], in assay [5] and in assay [6] was inactive. Also, the result in [7], in assay [8], in assay [9], in assay [10], in [11] and in assay [12] was inactive.

For `O=c1c(O)c(-c2ccc(O)cc2)oc2ccccc12`, the EC50 entry on Neuromedin-U receptor 2 (hek293) is “Not Active”. The outcome in assay [1], in assay [2], in [3], in assay [4], in assay [5] and in assay [6] was inactive. Also, the result in assay [7], in [8], in [9], in assay [10], in [11] and in assay [12] was inactive.

Turning to `CN(C)c1ccc(-c2oc3ccccc3c(=O)c2O)cc1`, the EC50 result on Neuromedin-U receptor 2 (hek293) is listed as “Not Active”. The result in assay [1], in [2], in [3], in assay [4], in assay [5] and in [6] was inactive. Moreover, the outcome in [7], in assay [8], in [9], in assay [10], in assay [11] and in assay [12] was inactive.

Take `Fc1ccccc1C1C=Cc2ccccc2O1` (racemic): the EC50 result at Neuromedin-U receptor 2 (hek293) is “Not Active”. For the same compound, the result in [1], in assay [2], in assay [3], in assay [4], in [5] and in assay [6] was inactive. For the same compound, the result in assay [7], in [8], in assay [9], in [10], in assay [11] and in [12] was inactive.

On to `COc1cc(-c2cc(=O)c3ccccc3o2)ccc1O`, for which, at Neuromedin-U receptor 2 (hek293), the EC50 result is on record as “Not Active”. The outcome in assay [1], in assay [2], in [3], in [4], in assay [5] and in [6] was inactive. In addition, the outcome in assay [7], in [8], in [9], in assay [10], in assay [11] and in assay [12] was inactive.

On to `CCOC(=O)COc1c(-c2cc(Br)ccc2F)oc2ccccc2c1=O`, for which, at Neuromedin-U receptor 2 (hek293), the EC50 entry is on record as “Not Active”. The outcome in assay [1], in [2], in assay [3], in assay [4], in [5] and in assay [6] was inactive. Besides, the result in [7], in assay [8], in assay [9], in assay [10], in [11] and in assay [12] was inactive.

These data come from ChEMBL document CHEMBL3351764, “Design, synthesis and biological activity of flavonoid derivatives as selective agonists for neuromedin U 2 receptor” (Bioorg Med Chem, 2014).
